Values after ≈ are worked out from the molar mass of the structure shown.
What was measured:
[1] = Lipophilicity, log D of the compound at pH 7.4; assay type: physicochemical; settings: buffer
[2] = Aqueous solubility of the compound in HBSS buffer at pH 7.4; assay type: physicochemical
[3] = target: T1, Cytochrome P450 2C9 (Homo sapiens, UniProt P11712); assay: Activity of human recombinant CYP2C9 assessed as enzyme contribution towards compound metabolism at 37 degC; assay type: ADME
Outline: (§1)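 CYP reaction phenotyping with human recombinant P450 isoforms at 37 °C. Each isoform's share of compound metabolism is given as percent contribution relative to the other isoforms in the test.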

[4] = target: T2, Cytochrome P450 3A4 (Homo sapiens, UniProt P08684); assay: Activity of human recombinant CYP3A4 assessed as enzyme contribution towards compound metabolism at 37 degC; assay type: ADME; design: concentration or dose not given beside the values; outline: as §1
T2 sequence (P08684 whole entry): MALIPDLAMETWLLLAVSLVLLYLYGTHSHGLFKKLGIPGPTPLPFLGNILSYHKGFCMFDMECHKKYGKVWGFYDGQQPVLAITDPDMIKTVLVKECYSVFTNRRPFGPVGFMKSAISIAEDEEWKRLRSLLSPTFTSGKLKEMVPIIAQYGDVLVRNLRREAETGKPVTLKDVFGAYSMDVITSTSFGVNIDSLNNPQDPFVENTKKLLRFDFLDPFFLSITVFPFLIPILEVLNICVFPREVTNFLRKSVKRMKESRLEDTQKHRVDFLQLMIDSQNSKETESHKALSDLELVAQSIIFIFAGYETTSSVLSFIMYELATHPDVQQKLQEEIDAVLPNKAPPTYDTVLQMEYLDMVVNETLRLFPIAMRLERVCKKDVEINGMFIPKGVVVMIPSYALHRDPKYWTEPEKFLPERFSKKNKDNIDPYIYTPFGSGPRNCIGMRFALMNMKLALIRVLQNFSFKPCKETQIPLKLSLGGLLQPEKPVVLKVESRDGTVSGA

[5] = target: T3, Cytochrome P450 2C8 (Homo sapiens, UniProt P10632); assay: Inhibition of human recombinant CYP2C8 coexpressed in Escherichia coli; assay type: ADME
T3 sequence (P10632 whole entry): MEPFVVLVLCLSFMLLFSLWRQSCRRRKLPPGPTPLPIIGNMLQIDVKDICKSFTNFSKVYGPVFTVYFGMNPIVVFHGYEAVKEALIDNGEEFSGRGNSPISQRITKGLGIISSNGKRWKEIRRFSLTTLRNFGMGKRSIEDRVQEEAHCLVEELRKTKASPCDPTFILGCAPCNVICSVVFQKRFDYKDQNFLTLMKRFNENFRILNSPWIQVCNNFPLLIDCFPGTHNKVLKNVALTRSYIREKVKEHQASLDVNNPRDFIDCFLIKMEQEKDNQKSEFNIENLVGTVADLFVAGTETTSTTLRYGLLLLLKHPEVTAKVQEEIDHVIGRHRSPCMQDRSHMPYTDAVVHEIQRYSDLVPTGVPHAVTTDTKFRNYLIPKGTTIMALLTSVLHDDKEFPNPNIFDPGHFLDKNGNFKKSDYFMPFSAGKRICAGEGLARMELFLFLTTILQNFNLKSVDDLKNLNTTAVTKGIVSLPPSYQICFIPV
Outline: (§2)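 Human recombinant cytochrome P450s at 37 °C. Read-out is inhibition of metabolic degradation of each isoform's substrate. Percent inhibition is measured at five test concentrations and converted to IC50.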

[6] = target: Voltage-gated inwardly rectifying potassium channel KCNH2 (Homo sapiens, UniProt Q12809); assay: Inhibition of human ERG channel expressed in CHO cells by patch clamp assay
Chain of Voltage-gated inwardly rectifying potassium channel KCNH2 (Q12809 whole entry): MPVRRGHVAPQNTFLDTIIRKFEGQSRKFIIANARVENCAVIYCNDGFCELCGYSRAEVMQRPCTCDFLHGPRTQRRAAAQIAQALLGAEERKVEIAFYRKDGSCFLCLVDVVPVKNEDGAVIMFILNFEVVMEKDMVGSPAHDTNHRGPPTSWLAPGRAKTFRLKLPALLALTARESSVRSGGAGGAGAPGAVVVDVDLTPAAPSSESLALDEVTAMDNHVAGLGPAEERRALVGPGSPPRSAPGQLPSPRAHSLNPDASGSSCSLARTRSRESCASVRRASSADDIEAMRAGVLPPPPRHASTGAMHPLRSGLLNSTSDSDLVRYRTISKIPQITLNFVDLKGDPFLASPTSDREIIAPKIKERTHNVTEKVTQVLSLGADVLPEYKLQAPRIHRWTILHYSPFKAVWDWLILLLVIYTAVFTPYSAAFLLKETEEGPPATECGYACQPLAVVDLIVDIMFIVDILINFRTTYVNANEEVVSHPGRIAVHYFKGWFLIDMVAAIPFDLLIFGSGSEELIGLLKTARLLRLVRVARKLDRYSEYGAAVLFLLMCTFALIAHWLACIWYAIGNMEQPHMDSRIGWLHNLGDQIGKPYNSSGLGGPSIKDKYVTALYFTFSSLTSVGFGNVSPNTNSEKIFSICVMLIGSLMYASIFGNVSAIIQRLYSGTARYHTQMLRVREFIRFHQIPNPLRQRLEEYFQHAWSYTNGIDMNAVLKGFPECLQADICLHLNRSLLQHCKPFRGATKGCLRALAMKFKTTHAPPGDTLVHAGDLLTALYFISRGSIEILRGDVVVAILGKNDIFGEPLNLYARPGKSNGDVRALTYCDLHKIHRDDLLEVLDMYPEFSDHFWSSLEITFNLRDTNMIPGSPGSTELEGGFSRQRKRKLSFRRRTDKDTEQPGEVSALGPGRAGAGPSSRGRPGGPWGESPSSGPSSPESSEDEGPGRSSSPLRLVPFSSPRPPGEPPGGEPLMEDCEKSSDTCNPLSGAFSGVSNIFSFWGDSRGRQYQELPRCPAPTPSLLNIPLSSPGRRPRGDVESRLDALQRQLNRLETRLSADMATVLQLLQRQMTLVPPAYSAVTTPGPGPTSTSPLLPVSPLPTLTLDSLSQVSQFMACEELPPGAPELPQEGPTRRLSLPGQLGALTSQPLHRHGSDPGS

[7] = target: T4, Cytochrome P450 2D6 (Homo sapiens, UniProt P10635); assay: Inhibition of human recombinant CYP2D6 coexpressed in Escherichia coli; assay type: ADME; outline: as §2
T4 sequence (P10635 whole entry): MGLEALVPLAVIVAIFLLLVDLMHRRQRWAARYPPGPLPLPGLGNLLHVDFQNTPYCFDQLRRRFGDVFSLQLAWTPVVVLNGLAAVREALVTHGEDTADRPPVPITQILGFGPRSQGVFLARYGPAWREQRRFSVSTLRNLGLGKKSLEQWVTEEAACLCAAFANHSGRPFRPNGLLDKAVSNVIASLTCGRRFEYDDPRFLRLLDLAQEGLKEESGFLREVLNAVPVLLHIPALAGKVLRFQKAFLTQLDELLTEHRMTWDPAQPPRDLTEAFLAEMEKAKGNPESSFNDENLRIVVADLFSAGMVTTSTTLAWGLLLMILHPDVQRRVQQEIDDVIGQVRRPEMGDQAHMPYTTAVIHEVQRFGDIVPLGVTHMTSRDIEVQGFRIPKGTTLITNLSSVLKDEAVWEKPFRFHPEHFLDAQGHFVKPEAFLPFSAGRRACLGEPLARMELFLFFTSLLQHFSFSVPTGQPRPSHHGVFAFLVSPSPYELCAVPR

[8] = target: T5, Cytochrome P450 1A2 (Homo sapiens, UniProt P05177); assay: Activity of human recombinant CYP1A2 assessed as enzyme contribution towards compound metabolism at 37 degC; assay type: ADME; outline: as §1
T5 sequence (P05177 whole entry): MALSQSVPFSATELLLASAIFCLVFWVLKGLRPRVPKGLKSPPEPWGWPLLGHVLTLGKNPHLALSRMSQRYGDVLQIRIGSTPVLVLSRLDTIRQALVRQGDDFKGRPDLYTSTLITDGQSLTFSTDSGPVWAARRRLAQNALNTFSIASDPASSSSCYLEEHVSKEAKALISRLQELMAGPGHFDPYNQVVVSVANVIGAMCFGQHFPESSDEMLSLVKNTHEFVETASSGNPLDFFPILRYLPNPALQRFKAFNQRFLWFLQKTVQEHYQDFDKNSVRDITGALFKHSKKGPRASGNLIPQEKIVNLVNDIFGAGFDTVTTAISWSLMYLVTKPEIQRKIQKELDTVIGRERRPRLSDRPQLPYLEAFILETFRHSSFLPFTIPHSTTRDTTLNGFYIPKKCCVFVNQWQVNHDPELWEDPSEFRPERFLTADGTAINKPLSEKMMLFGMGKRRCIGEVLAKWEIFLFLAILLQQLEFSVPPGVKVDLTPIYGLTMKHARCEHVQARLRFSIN

[9] = Intrinsic clearance in human liver microsomes at 1 mg/ml; assay type: ADME, Microsome; settings: read-out: CLH
Outline: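 Compound incubated 45 min at 37 °C with human liver microsomes at 1 mg/mL. CLint is taken from the rate of parent disappearance.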

[10] = target: T1, Cytochrome P450 2C9; assay: Inhibition of human recombinant CYP2C9 coexpressed in Escherichia coli; assay type: ADME; outline: as §2
[11] = target: T5, Cytochrome P450 1A2; assay: Inhibition of human recombinant CYP1A2 coexpressed in Escherichia coli using phenacetin as probe; assay type: ADME; outline: as §2
[12] = target: T2, Cytochrome P450 3A4; assay: Inhibition of human recombinant CYP3A4 coexpressed in Escherichia coli; assay type: ADME; outline: as §2
[13] = target: T6, Cytochrome P450 2C19 (Homo sapiens, UniProt P33261); assay: Activity of human recombinant CYP2C19 assessed as enzyme contribution towards compound metabolism at 37 degC; assay type: ADME; outline: as §1
T6 sequence (P33261 whole entry): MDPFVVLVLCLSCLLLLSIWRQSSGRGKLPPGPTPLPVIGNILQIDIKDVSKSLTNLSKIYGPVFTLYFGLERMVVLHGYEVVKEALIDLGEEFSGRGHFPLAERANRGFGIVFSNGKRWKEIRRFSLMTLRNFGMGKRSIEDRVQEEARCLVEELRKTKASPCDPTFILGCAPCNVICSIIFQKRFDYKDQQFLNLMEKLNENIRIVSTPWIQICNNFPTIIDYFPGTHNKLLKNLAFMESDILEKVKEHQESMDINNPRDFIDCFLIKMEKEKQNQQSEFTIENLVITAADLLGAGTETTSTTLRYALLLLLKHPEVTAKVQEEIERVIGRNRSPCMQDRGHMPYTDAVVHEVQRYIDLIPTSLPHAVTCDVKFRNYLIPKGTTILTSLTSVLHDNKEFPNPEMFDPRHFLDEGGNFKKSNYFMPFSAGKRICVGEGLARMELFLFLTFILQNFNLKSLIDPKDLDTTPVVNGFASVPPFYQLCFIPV

[14] = target: T3, Cytochrome P450 2C8; assay: Activity of human recombinant CYP2C8 assessed as enzyme contribution towards compound metabolism at 37 degC; assay type: ADME; outline: as §1
[15] = Dissociation constant, pKa of the compound; assay type: physicochemical
[16] = target: T4, Cytochrome P450 2D6; assay: Activity of human recombinant CYP2D6 assessed as enzyme contribution towards compound metabolism at 37 degC; assay type: ADME; outline: as §1
[17] = target: T6, Cytochrome P450 2C19; assay: Inhibition of human recombinant CYP2C19 coexpressed in Escherichia coli; assay type: ADME; outline: as §2

T1 sequence (P11712 whole entry, canonical isoform): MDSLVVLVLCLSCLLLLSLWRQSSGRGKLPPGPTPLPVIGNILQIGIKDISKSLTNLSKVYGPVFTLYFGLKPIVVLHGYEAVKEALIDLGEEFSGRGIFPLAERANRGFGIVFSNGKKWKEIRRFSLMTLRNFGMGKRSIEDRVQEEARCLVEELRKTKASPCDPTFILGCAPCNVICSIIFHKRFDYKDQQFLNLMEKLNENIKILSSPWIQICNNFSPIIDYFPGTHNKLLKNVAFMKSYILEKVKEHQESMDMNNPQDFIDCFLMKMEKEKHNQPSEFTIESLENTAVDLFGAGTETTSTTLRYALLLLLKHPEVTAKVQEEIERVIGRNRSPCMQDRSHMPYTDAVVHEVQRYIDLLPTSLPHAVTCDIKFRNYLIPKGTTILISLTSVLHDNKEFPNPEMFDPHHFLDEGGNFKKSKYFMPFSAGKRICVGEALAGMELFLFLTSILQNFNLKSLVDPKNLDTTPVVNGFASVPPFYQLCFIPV

| logD [1] | solubility [2] | pKa [15] | SMILES | IC50 [6] | also measured |
| --- | --- | --- | --- | --- | --- |
| 3.6 | – | 6.7 | c1ccc(CN2CCN(Cc3nnc(-c4ccccc4)o3)CC2)cc1 | 27.3 µM | CYP isoform contribution to compound metabolism [3]: 1.2%; Activity [4]: 92%; IC50 [5]: > 20 µM; IC50 [7]: > 20 µM; Activity [8]: 0%; microsomal CLint [9]: 4 µL/min/mg; IC50 [10]: > 20 µM; IC50 [11]: > 20 µM; IC50 [12]: > 20 µM; Activity [13]: 3.2%; Activity [14]: 1.5%; Activity [16]: 1.7%; IC50 [17]: > 20 µM |
| 2.2 | 81 µM (≈ 26.6 µg/mL) | – | CCCc1cc(=O)[nH]c(SCc2nnc(-c3ccccc3)o2)n1 | – | – |
| 3 | – | 3.4 | C[C@@H](Oc1nnc(-c2ccncc2)n1C)c1noc(-c2cccc(Cl)c2)n1 | 11.6 µM | – |

The next lines start with the compound.

| SMILES | logD [1] | solubility [2] | pKa [15] | IC50 [6] | also measured |
| --- | --- | --- | --- | --- | --- |
| CCCc1cc(O)nc(SCc2nc(-c3ccccc3)no2)n1 | 3.1 | 5 µM (≈ 1.64 µg/mL) | – | – | – |
| c1ccc(-c2nnc(-c3ccccc3)o2)cc1 | 4 | 26 µM (≈ 5.78 µg/mL) | – | – | – |
| CN(Cc1nc2ccccc2c(=O)[nH]1)Cc1nnc(-c2ccccc2)o1 | 2 | – | 2.3 | > 33 µM | – |
| c1ccc(-c2noc(CN3CCN(Cc4nc5ccccc5s4)CC3)n2)cc1 | 5.3 | – | 4.4 | 13 µM | – |
| c1ccc(-c2nnc(CN3CCN(Cc4nc5ccccc5s4)CC3)o2)cc1 | 3.9 | – | 4.4 | 30 µM | – |
| c1ccc(-c2noc(-c3ccccc3)n2)cc1 | 5.9 | 7 µM (≈ 1.56 µg/mL) | – | – | – |

Reference: ChEMBL document CHEMBL2069246, “Oxadiazoles in medicinal chemistry” (J Med Chem, 2012)
